This is an account of results in ChEMBL document CHEMBL3600335 (Bioorg Med Chem Lett, 2015).

SMILES strings stand for the structures. Values after ≈ are worked out from the molar mass of the structure shown. Active and inactive are the calls of the source. The calls are words filed in the database; no cut-off is given here. A value given as a limit tells only on which side of the number the result lay.

Data set [1] in a line: Cytotoxicity against African green monkey Vero cells assessed as cell viability after 48 hrs by Alamar Blue assay. As to conditions: chlorocebus sabaeus. Type of data set: cell-based.
For data set [2], the system named is Human alphaherpesvirus 2. Briefly: Antiviral activity against HSV-2 186 infected in African green monkey Vero cells assessed as inhibition of viral yield after 48 hrs by crystal violet staining. Format: functional, cell-based, strain 186. The method in brief: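 Viral replication yield reduction assay against HSV-2 strain 186 over a range of drug concentrations. Viral titer was averaged from quadruplicate samples at each concentration, and IC50 was calculated from the titers. Compounds were tested in two separate experiments.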

A short description of data set [3]: Selectivity index, ratio of CC50 for African green monkey Vero cells to IC50 for HSV-2 186. Type of data set: functional.
Data set [4] has as its target T1, Albumin (Homo sapiens, UniProt P02768). In words: Binding affinity to human serum albumin with excitation at 285 nm after 30 mins by fluorescence spectrophotometric analysis. Format: ADME.
The target in data set [5] is T1, Albumin. In words: Binding affinity to human serum albumin with excitation at 295 nm after 30 mins by fluorescence spectrophotometric analysis. Type of data set: ADME.
In data set [6] the test system is Human alphaherpesvirus 1. In words: Antiviral activity against HSV-1 15577 infected in African green monkey Vero cells assessed as reduction of virus-induced cytopathic effect after 4 to 6 days by light microscopic analysis. Format: functional, organism-based. The following applies: Human alphaherpesvirus 1, 15577, Vero. (In general: Cytopathic effects are the visible damage that an infection or toxin causes in cultured cells.)

The nature of data set [7]: Solubility of the compound in water at room temperature. Format: physicochemical.
The target of data set [8] is T1, Albumin. In words: Binding affinity to human serum albumin with excitation at 285 nm by fluorescence emission spectroscopic analysis. Format: ADME. The method in brief:
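Human serum albumin was titrated by fluorescence with the compound, using excitation at 285 nm. Kd was calculated from the titration spectra.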

A short description of data set [9]: Cytotoxicity against African green monkey RC-37 cells assessed as cell viability after 3 days by neutral red uptake assay. Format: cell-based. The following applies: chlorocebus aethiops.
A short description of data set [10]: Selectivity index, ratio of CC50 for African green monkey RC-37 cells to IC50 for HSV-1 KOS. Type of data set: functional.
The target in data set [11] is T1, Albumin. In words: Binding affinity to human serum albumin with excitation at 285 nm assessed as association constant by fluorescence emission spectroscopic analysis. The following applies: isolated protein, 0.285 µM. Type of data set: ADME.
Data set [12] deals with Human alphaherpesvirus 1. In words: Antiviral activity against HSV-1 KOS infected in African green monkey RC-37 cells assessed as inhibition of viral replication incubated with virus for 1 hr followed by viral adsorbtion to cells for 1 hr measured after 3 days by plaque reduction assay. Type of data set: functional, organism-based. The following applies: Human alphaherpesvirus 1, KOS. Background: Plaque reduction counts the foci of infection that form in a cell layer.

Data set [13] in a line: Cytotoxicity against African green monkey Vero cells assessed as cell viability after 3 days by MTT assay. Format: cell-based. As to conditions: chlorocebus sabaeus. Background: Tetrazolium assays rely on reduction of a dye to a coloured formazan, in cell work by metabolically active cells.
A short description of data set [14]: Selectivity index, ratio of CC50 for African green monkey Vero cells to IC50 for HSV-1 15578. Format: functional.
The test system of data set [15] is Human alphaherpesvirus 1. In words: Antiviral activity against HSV-1 15578 infected in African green monkey Vero cells assessed as reduction of virus-induced cytopathic effect after 4 to 6 days by light microscopic analysis. Format: functional, organism-based. As to conditions: Human alphaherpesvirus 1, 15578, Vero.
For data set [16], the target named is Human immunodeficiency virus type 1 reverse transcriptase (Human immunodeficiency virus 1) (UniProt Q72547). In words: Inhibition of HIV-1 reverse transcriptase at 37.5 to 150 ug/ml by Roche colorimetric assay.
Data set [17] shares this target. In words: Inhibition of HIV-1 reverse transcriptase in human Jurkat cells assessed as ratio MTT activity to reverse transcriptase activity with compound/reverse transcriptase activity with DMSO at 1 ug/ml after 72 hrs. Format: cell-based. The method in brief:
(§1)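 Jurkat cells infected with HIV-1 in the presence of compound, with DMSO as solvent control. Viability was read by MTT assay and HIV replication by reverse transcriptase activity assay. The value is the ratio MTT activity/(RT activity with compound/RT activity in DMSO).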

Data set [18] shares this target. In words: Inhibition of HIV-1 reverse transcriptase in human Jurkat cells assessed as ratio MTT activity to reverse transcriptase activity with compound/reverse transcriptase activity with DMSO at 5 ug/ml after 72 hrs. Type of data set: cell-based. The essentials:
as §1

The subject of data set [19] is Human alphaherpesvirus 1. In words: Antiviral activity against HSV-1 F infected in African green monkey Vero cells after 2 days by plaque reduction assay. Type of data set: functional, organism-based. As to conditions: Human alphaherpesvirus 1, strain F, 48 h.
The nature of data set [20]: Cytotoxicity against African green monkey Vero cells after 2 days by neutral red uptake assay. Type of data set: cell-based. As to conditions: chlorocebus sabaeus.
Data set [21] concerns Human alphaherpesvirus 2. In words: Antiviral activity against HSV-2 G infected in African green monkey Vero cells after 2 days by plaque reduction assay. Format: functional, organism-based. The following applies: Human alphaherpesvirus 2, strain G, 48 h.
Data set [22] can be described thus: Selectivity index, ratio of CC50 for African green monkey Vero cells to IC50 for HSV-1 F. Type of data set: functional.
The nature of data set [23]: Selectivity index, ratio of CC50 for African green monkey Vero cells to IC50 for HSV-2 G. Type of data set: functional.
Data set [24] can be described thus: Cytotoxicity against African green monkey Vero cells assessed as cell viability after 2 days by trypan blue exclusion assay. Format: cell-based. The following applies: chlorocebus sabaeus.
A short description of data set [25]: Selectivity index, ratio of CC50 for African green monkey Vero cells to IC50 for HSV-1 7401H. Type of data set: functional.
Data set [26] concerns Human alphaherpesvirus 1. Briefly: Antiviral activity against HSV-1 7401H infected in African green monkey Vero cells after 2 to 3 days by plaque reduction assay. As to conditions: Human alphaherpesvirus 1, 7401H.
[27] abbreviates: Human alphaherpesvirus 2, strain 186, Vero, 48 h.

T1 sequence (P02768 whole entry): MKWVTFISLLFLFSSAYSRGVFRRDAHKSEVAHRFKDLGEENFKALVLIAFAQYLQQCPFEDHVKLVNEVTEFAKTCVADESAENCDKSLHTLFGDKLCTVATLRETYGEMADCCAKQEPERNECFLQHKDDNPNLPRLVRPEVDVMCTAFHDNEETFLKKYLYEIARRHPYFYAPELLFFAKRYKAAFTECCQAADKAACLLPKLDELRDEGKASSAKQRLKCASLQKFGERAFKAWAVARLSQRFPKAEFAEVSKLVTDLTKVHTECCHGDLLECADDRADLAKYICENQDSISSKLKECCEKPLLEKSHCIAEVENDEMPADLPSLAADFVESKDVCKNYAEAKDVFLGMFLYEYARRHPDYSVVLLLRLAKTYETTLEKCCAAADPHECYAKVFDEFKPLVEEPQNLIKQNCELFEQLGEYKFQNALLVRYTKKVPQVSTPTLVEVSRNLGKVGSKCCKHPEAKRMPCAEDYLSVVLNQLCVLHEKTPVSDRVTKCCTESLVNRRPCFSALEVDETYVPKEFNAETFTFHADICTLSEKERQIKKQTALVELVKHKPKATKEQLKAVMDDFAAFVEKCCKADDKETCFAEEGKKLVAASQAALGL

In general, CC50 refers to the concentration giving 50% cytotoxicity. By IC50 is commonly meant the concentration at which inhibition is half-maximal. In general, Kd refers to the free concentration of one partner at which half of the binding sites on the other are occupied at equilibrium, for simple one-to-one binding. Take `C=C(C)[C@@H]1CC[C@]2(C(=O)N[C@H](C)C(=O)[O-])CC[C@]3(C)[C@H](CC[C@@H]4[C@@]5(C)CC[C@H](O)C(C)(C)[C@@H]5CC[C@]43C)[C@@H]12.CCCCCCCCCCCC[N+](C)(C)Cc1ccccc1`: in data set [1], the CC50 at 48 h came to 10.5 µM. Moreover, the IC50 in the data set on Human alphaherpesvirus 2 [2] (setting [27]) was determined as 0.9 µM. In addition, in data set [3], the “Ratio CC50/IC50” value was found to be 11.6. Besides, the Kd on Albumin [4] and on Albumin [5] was 19 µM throughout.
As for `C=C(C)[C@@H]1CC[C@]2(C(=O)O)CC[C@]3(C)[C@H](CC[C@@H]4[C@@]5(C)CC[C@@H](O)[C@@](C)(C(=O)O)[C@@H]5CC[C@]43C)[C@@H]12`, the IC50 in the data set with Human alphaherpesvirus 1 [6] is 64.4 µM.
What is called solubility is the concentration that dissolves in the medium under given conditions. In the case of `C=C(C)[C@@H]1CC[C@]2(C(=O)O)CC[C@]3(C)[C@H](CC[C@@H]4[C@@]5(C)CC[C@H](O)C(C)(C)[C@@H]5CC[C@]43C)[C@@H]12` [BETULINIC ACID], the figures for the IC50 with Human alphaherpesvirus 2 [2] (setting [27]) and in the data set with Human alphaherpesvirus 1 [12] were 1.6 µM and 0.7 µM, respectively. The same compound showed a solubility in data set [7] of 0.02 µg/mL (≈ 0.0438 µM). For the same compound, the “Ratio CC50/IC50” value in data set [3] is recorded as more than 62.5; in data set [10], 15.6. Moreover, the dissociation constant (Kd) turned out to be 0.593 µM at Albumin [8], 4.5 µM at Albumin [4] and 1.3 µM on Albumin [5]. In data set [9], the 50% cytotoxic concentration (CC50) at 72 h was 10.9 µM. Moreover, the Ka at Albumin [11] worked out at 1.685 ×10⁶ /M.
For `C=C(C)[C@@H]1CC[C@]2(C(=O)O)CC[C@]3(C)[C@H](CC[C@@H]4[C@@]5(C)CC[C@@H](OS(=O)(=O)O)C(C)(C)[C@@H]5CC[C@]43C)[C@@H]12`, the CC50 at 72 h in data set [13] came out at 228 µM. Moreover, the “Ratio CC50/IC50” value in [14] was found to be 5. Further, in the data set with Human alphaherpesvirus 1 [15], the IC50 amounted to 45.7 µM.
For the compound `C=C(C)[C@@H]1CC[C@]2(C(=O)N[C@H](C)C(=O)[O-])CC[C@]3(C)[C@H](CC[C@@H]4[C@@]5(C)CC[C@H](O)C(C)(C)[C@@H]5CC[C@]43C)[C@@H]12.C[N+](C)(C)CCO`, in [1], the CC50 at 48 h was more than 100 µM. The IC50 in the data set with Human alphaherpesvirus 2 [2] (setting [27]) worked out at 0.6 µM. In addition, the “Ratio CC50/IC50” value in [3] is more than 166.7. For the same compound, the equilibrium dissociation constant (Kd) on Albumin [4] came out at 47 µM; at Albumin [5], 37 µM.
As for `C=C(C)[C@@H]1CC[C@]2(C(=O)[O-])CC[C@]3(C)[C@H](CC[C@@H]4[C@@]5(C)CC[C@H](O)C(C)(C)[C@@H]5CC[C@]43C)[C@@H]12.C[N+](C)(C)CCO`, the CC50 at 48 h in data set [1] was more than 100 µM. For the same compound, in the data set on Human alphaherpesvirus 2 [2] (vero), the IC50 is 0.9 µM. For the same compound, the “Ratio CC50/IC50” value in [3] is reported as more than 111.1. Moreover, the Kd at Albumin [4] came out at 3.9 µM; at Albumin [5], 4 µM.
Regarding `C=C(C)[C@@H]1CC[C@]2(C(=O)O)CC[C@]3(C)[C@H](CC[C@@H]4[C@@]5(C)CC[C@H](O)C(C)(C)[C@@H]5CC[C@]43C)[C@@H]12`, the inhibition entry in [16] was “inactive”. The values for the Ratio in data set [17] and in data set [18] were 0.158 and 0.649, respectively.
Consider `C=C(C)[C@@H]1CC[C@]2(C(=O)[O-])CC[C@]3(C)[C@H](CC[C@@H]4[C@@]5(C)CC[C@H](O)C(C)(C)[C@@H]5CC[C@]43C)[C@@H]12.CCCCCCCCCCCC[N+](C)(C)Cc1ccccc1`, for which, in data set [1], the CC50 at 48 h was 12 µM. For the same compound, the IC50 in the data set with Human alphaherpesvirus 2 [2] (setting [27]) came out at 7.2 µM. In data set [3], the “Ratio CC50/IC50” value is 1.7. For the same compound, the Kd on Albumin [4] is 1.6 µM; at Albumin [5], 1.9 µM.
As to `C=C(C)[C@@H]1CC[C@]2(CO)CC[C@]3(C)[C@H](CC[C@@H]4[C@@]5(C)CC[C@H](O)C(C)(C)[C@@H]5CC[C@]43C)[C@@H]12` [BETULIN], the IC50 in the data set on Human alphaherpesvirus 1 [19] stood at 0.9 µM; with Human alphaherpesvirus 2 [21], 9.4 µM; in the data set with Human alphaherpesvirus 1 [12], 0.7 µM. Also, it took 165 µM to reach half-maximal cytotoxicity in data set [20] (CC50 at 48 h). In addition, the entries for the “Ratio CC50/IC50” value in [22], in data set [10] and in [23] were 183, 71 and 17.6, respectively. Also, in [9], the half-maximal cytotoxic concentration (CC50) at 72 h was 49.7 µM.
On to `C=C(C)[C@@H]1CC[C@]2(C(=O)O)CC[C@]3(C)[C@H](CC[C@@H]4[C@@]5(C)CCC(=O)C(C)(C)[C@@H]5CC[C@]43C)[C@@H]12` [BETUNOLIC ACID], for which the CC50 at 48 h in [24] stood at 35.6 µM. Besides, the “Ratio CC50/IC50” value in [25] worked out at 6.2. Also, inhibition in the data set on Human alphaherpesvirus 1 [26] was half-maximal at 5.7 µM (IC50).
